Results as given in ChEMBL document CHEMBL5107952, “Synthesis of low-molecular weight fucoidan derivatives and their binding abilities to SARS-CoV-2 spike proteins” (RSC Med Chem, 2021).
Active and inactive are the calls of the source. The rule behind the calls is not given here.

Columns and labels:
[1] = target: Spike glycoprotein (Severe acute respiratory syndrome coronavirus 2) (UniProt P0DTC2); experiment: Competitive inhibition of biotinylated heparin binding to His-tagged wild type SARS-COV-2 spike protein at 50 uM incubated for 300 sec by biolayer interferometry streptavidin sensor based assay
[2] = target: T1, Spike glycoprotein (Severe acute respiratory syndrome coronavirus 2, UniProt P0DTC2); experiment: Competitive inhibition of biotinylated heparin binding to His-tagged wild type SARS-COV-2 spike protein assessed inhibition constant incubated for 300 sec by biolayer interferometry streptavidin sensor based assay
Outline: (§1)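 Streptavidin BLI sensor tips loaded with biotinylated heparin and exposed to wild-type S protein (1 μM) mixed with test compound (0–500 μM) in TBS (20 mM Tris, pH 7.4, 0.02% BSA). Bound (%) was taken from the BLI response. IC50 came from nonlinear regression, and Ki was derived from IC50 by the Cheng–Prusoff equation.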

[3] = target: T1, Spike glycoprotein; experiment: Competitive inhibition of biotinylated heparin binding to His-tagged wild type SARS-COV-2 spike protein incubated for 300 sec by biolayer interferometry streptavidin sensor based assay; outline: as §1

| SMILES | inhibition [1] | Ki [2] [µM] | IC50 [3] [µM] |
| --- | --- | --- | --- |
| CCCCCCCCO[C@H]1O[C@@H](C)[C@@H](O[C@@H]2O[C@@H](C)[C@@H](OS(=O)(=O)O)[C@@H](O[C@@H]3O[C@@H](C)[C@@H](O[C@@H]4O[C@@H](C)[C@@H](OS(=O)(=O)O)[C@@H](OS(=O)(=O)O)[C@@H]4OS(=O)(=O)O)[C@@H](OS(=O)(=O)O)[C@@H]3OS(=O)(=O)O)[C@@H]2OS(=O)(=O)O)[C@@H](OS(=O)(=O)O)[C@@H]1OS(=O)(=O)O | Active | – | – |
| CCCCCCCCO[C@H]1O[C@@H](C)[C@@H](O[C@@H]2O[C@@H](C)[C@@H](O[C@@H]3O[C@@H](C)[C@@H](O[C@@H]4O[C@@H](C)[C@@H](OS(=O)(=O)O)[C@@H](OS(=O)(=O)O)[C@@H]4OS(=O)(=O)O)[C@@H](OS(=O)(=O)O)[C@@H]3OS(=O)(=O)O)[C@@H](OS(=O)(=O)O)[C@@H]2OS(=O)(=O)O)[C@@H](OS(=O)(=O)O)[C@@H]1OS(=O)(=O)O | Active | 3.02 | 86.9 |
| CCCCCCCCO[C@H]1O[C@@H](C)[C@@H](OS(=O)(=O)O)[C@@H](O[C@@H]2O[C@@H](C)[C@@H](OS(=O)(=O)O)[C@@H](O[C@@H]3O[C@@H](C)[C@@H](OS(=O)(=O)O)[C@@H](O[C@@H]4O[C@@H](C)[C@@H](OS(=O)(=O)O)[C@@H](OS(=O)(=O)O)[C@@H]4OS(=O)(=O)O)[C@@H]3OS(=O)(=O)O)[C@@H]2OS(=O)(=O)O)[C@@H]1OS(=O)(=O)O | < 10% | – | – |
